target: T1, Prostaglandin G/H synthase 1 (Ovis aries) (UniProt P05979); assay: Inhibition of sheep COX1 assessed as PGE2 level at 50 uM by ELISA
T1 sequence (whole entry): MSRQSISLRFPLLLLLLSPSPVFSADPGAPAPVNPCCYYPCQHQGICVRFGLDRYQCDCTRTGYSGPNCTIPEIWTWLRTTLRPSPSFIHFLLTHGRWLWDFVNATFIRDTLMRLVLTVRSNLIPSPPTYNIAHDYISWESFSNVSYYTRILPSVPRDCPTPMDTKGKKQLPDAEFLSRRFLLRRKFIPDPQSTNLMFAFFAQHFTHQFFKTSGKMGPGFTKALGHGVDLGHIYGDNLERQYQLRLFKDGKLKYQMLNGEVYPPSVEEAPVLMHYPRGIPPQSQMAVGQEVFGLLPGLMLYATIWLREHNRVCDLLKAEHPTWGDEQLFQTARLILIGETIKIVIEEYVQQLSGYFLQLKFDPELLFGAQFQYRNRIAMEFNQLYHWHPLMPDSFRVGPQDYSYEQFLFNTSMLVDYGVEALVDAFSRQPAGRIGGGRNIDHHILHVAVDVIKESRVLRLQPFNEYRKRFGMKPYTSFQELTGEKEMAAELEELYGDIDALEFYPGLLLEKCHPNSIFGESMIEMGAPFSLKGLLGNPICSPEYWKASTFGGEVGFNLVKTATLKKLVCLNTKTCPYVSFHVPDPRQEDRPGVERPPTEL
Outline: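 Ovine COX-1 preincubated 10 min at 37 °C in 100 mM Tris-HCl pH 8.0 with 1 µM heme. Compounds in DMSO, diluted in 100 mM potassium phosphate pH 7.4. Arachidonic acid added to 100 uM final; stopped after 2 min with 1 M HCl. PGE2 measured by competitive ELISA with AChE tracer and Ellman's reagent at 412 nm against a PGE2 standard curve. Expressed as % of solvent control; duplicate, two independent experiments.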

SMILES	inhibition
COc1ccc2c(c1)c(CC(=O)O)c(C)n2C(=O)c1ccc(Cl)cc1	78%
Cc1noc2c(Cc3ccccc3)nn(CC(=O)N/N=C\c3ccccc3Cl)c(=O)c12	52.8%
Cc1noc2c(Cc3ccccc3)nn(CC(=O)N/N=C\c3cccc(F)c3)c(=O)c12	83%
Cc1noc2c(Cc3ccccc3)nn(CC(=O)N/N=C\c3ccccc3[N+](=O)[O-])c(=O)c12	59%
Cc1noc2c(Cc3ccccc3)nn(CC(=O)N/N=C\c3cccc(Cl)c3)c(=O)c12	36.3%
Cc1noc2c(Cc3ccccc3)nn(CC(=O)N/N=C\c3ccc(Br)cc3)c(=O)c12	50.6%
Cc1noc2c(Cc3ccccc3)nn(CC(=O)N/N=C\c3ccccc3)c(=O)c12	50.6%
Cc1noc2c(Cc3ccccc3)nn(CC(=O)N/N=C\c3ccc(C(F)(F)F)cc3)c(=O)c12	64%
Cc1noc2c(Cc3ccccc3)nn(CC(=O)N/N=C\c3ccccc3C(F)(F)F)c(=O)c12	51%
Cc1noc2c(Cc3ccccc3)nn(CC(=O)N/N=C\c3ccccc3Br)c(=O)c12	52.8%
Cc1noc2c(Cc3ccccc3)nn(CC(=O)N/N=C\c3ccc(Cl)cc3)c(=O)c12	39.6%
COc1ccc(/C=N\NC(=O)Cn2nc(Cc3ccccc3)c3onc(C)c3c2=O)cc1	46.3%
Cc1noc2c(Cc3ccccc3)nn(CC(=O)N/N=C\c3ccc([N+](=O)[O-])cc3)c(=O)c12	40.7%
Cc1noc2c(Cc3ccccc3)nn(CC(=O)N/N=C\c3ccccc3F)c(=O)c12	41.8%
Cc1cccc(/C=N\NC(=O)Cn2nc(Cc3ccccc3)c3onc(C)c3c2=O)c1	61%
Cc1noc2c(Cc3ccccc3)nn(CC(=O)N/N=C\c3cccc(Br)c3)c(=O)c12	42.9%
COc1cccc(/C=N\NC(=O)Cn2nc(Cc3ccccc3)c3onc(C)c3c2=O)c1	55.2%
Cc1noc2c(Cc3ccccc3)nn(CC(=O)N/N=C\c3cccc(C(F)(F)F)c3)c(=O)c12	47.1%
Cc1ccc(/C=N\NC(=O)Cn2nc(Cc3ccccc3)c3onc(C)c3c2=O)cc1	62.1%
Cc1noc2c(Cc3ccccc3)nn(CC(=O)N/N=C\c3ccc(F)cc3)c(=O)c12	54%
COc1ccccc1/C=N\NC(=O)Cn1nc(Cc2ccccc2)c2onc(C)c2c1=O	65%
Cc1noc2c(Cc3ccccc3)nn(CC(=O)N/N=C\c3cccc([N+](=O)[O-])c3)c(=O)c12	39.6%
Cc1ccccc1/C=N\NC(=O)Cn1nc(Cc2ccccc2)c2onc(C)c2c1=O	46.9%

Reference: ChEMBL document CHEMBL1165885, “Synthesis and cyclooxygenase inhibitory activities of some N-acylhydrazone derivatives of isoxazolo[4,5-d]pyridazin-4(5H)-ones” (Eur J Med Chem, 2010)
